Assay [1] relates to HT-29. Kind of assay: Cytotoxicity against human HT29 cells ATCC HTB38 in aerobic condition assessed as survival at 100 uM by sulforhodamine assay. The class given is functional. The note with it: read-out: Activity. In outline:
(§1)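 Cells kept in RPMI with L-glutamine, penicillin/streptomycin, non-essential amino acids (1% each) and 10% FBS, 37 °C, 5% CO2, 48 h; compound added from 1 mM stock in 10% DMSO to final 100 µM, 24 h exposure. TCA fixation 1 h at 4 °C, sulforhodamine B staining, Tris pH 10.0, A540. Survival = (T/C)×100 versus solvent control; duplicates, two repetitions averaged.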

Assay [2] relates to TK-10. The assay can be described thus: Growth inhibition of TK10 cells by sulforhodamine assay. In kind it is functional, cell-based. The note with it: Homo sapiens. In short, it runs like this: (§2)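 Cells grown in supplemented RPMI with 10% FBS at 37 °C, 5% CO2, 48 h, then exposed to increasing compound concentrations (1 mM stocks in 10% DMSO) for 24 h. Sulforhodamine B read-out after TCA fixation at A540. IC50 is the concentration halving absorbance relative to solvent control. Duplicates, at least two repetitions, means reported.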

Assay [3] concerns MCF7. The assay can be described thus: Cytotoxicity against human MCF7 cells […] in aerobic condition assessed as survival at 100 uM by sulforhodamine assay. The note with it: read-out: Activity. The class given is functional. In short, it runs like this: as §1
Assay [4] has as its system TK-10. The assay can be described thus: Cytotoxicity against human TK10 cells in aerobic condition assessed as survival at 100 uM by sulforhodamine assay. In kind it is functional. The note with it: read-out: Activity. In short, it runs like this: as §1
The subject of assay [5] is HT-29. Kind of assay: Growth inhibition of HT29 cells by sulforhodamine assay. The note with it: Homo sapiens. In kind it is functional, cell-based. In outline:
as §2

Assay [6] concerns MCF7. The assay can be described thus: Growth inhibition of MCF7 cells by sulforhodamine assay. The class given is functional, cell-based. The note with it: Homo sapiens. In short, it runs like this:
as §2

A short description of assay [7]: Growth inhibition of HK2 cells by sulforhodamine assay. In kind it is cell-based. The note with it: Homo sapiens, HK-2.

In general, IC50 refers to the point on the concentration scale where inhibition reaches its midpoint.

Each structure is given as a SMILES string.

As for `O=C(/C=C/c1ccccn1)c1ccccc1O`, the viability at 100 µM is 15% in the assay with HT-29 [1], 4% in the assay on MCF7 [3] and 1% with TK-10 [4]. Further, the IC50 in the assay on TK-10 [2] amounted to 12.2 µM; in the assay on HT-29 [5], 13.8 µM; in the assay with MCF7 [6] it was 6.7 µM; in assay [7], 7.9 µM.

Take `O=C(/C=C/c1ccccc1)c1ccccc1O` [2'-HYDROXYCHALCONE]: the viability at 100 µM with HT-29 [1] amounted to 14%; in the assay with MCF7 [3], 3%; with TK-10 [4], 0%. In addition, the IC50 with TK-10 [2] is 79 µM; with HT-29 [5], 85 µM; in the assay on MCF7 [6], 78 µM; in assay [7], 24.4 µM.

As for `COc1ccc(/C=C/C(=O)c2ccccc2)cc1` [4-METHOXY CHALCONE], the viability at 100 µM with HT-29 [1] came to 2%; in the assay on MCF7 [3] it was 30%; with TK-10 [4], 2%. For the same compound, the IC50 with TK-10 [2] amounted to 53 µM; in the assay on HT-29 [5], 54 µM; in the assay with MCF7 [6] it was 90 µM; in assay [7] it was 23.2 µM.

In the case of `O=C(/C=C/c1ccccc1)c1ccccc1` [CHALCONE], the viability at 100 µM in the assay on HT-29 [1] was 5%; in the assay with MCF7 [3], 19%; in the assay on TK-10 [4], 2%. The half-maximal inhibitory concentration (IC50) amounted to 42 µM in the assay with TK-10 [2], 70 µM in the assay with HT-29 [5], 63 µM with MCF7 [6] and 30.5 µM in assay [7].

These data come from ChEMBL document CHEMBL1147926, “Synthetic chalcones, flavanones, and flavones as antitumoral agents: biological evaluation and structure-activity relationships” (Bioorg Med Chem, 2007).
